Assay outcomes deposited in PubChem BioAssay by The Scripps Research Institute Molecular Screening Center.
In the library only some 2.7% were active in any assay of this set; here they are far more common.
PAFAH1B3 FP inh = PAFAH1B3 enzyme inhibitors, primary screen, biochemical, fluorescence polarization, human; Platelet-activating factor acetylhydrolase IB subunit alpha1 (Homo sapiens), Q15102; inhibition, % at 3.39 µM; 0.28% of 340,000 active; recombinant PAFAH1B3, FP-rhodamine probe; AID 492972, 2010;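 active = inhibition above the screen-wide average of all tested compounds plus 3 SD, cut at about 25% in these data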;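 note: 0% = enzyme with DMSO only and 100% = wells lacking PAFAH1B3 protein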
Target sequence (Q15102 whole entry, looked up): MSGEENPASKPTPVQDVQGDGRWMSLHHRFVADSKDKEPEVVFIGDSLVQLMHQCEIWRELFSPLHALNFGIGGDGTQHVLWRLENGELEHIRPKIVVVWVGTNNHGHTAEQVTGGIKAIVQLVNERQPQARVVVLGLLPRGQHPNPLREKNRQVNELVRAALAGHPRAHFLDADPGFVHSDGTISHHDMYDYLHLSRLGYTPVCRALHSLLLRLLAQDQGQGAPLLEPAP
PAFAH2 inh = PAFAH2 enzyme inhibitors, primary screen, biochemical, fluorescence polarization, human; recombinant PAFAH2, FP-rhodamine activity probe; inhibition, % at 3.39 µM; 0.99% of 340,000 active;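 active = inhibition above the mean over all tested compounds plus 3 SD, cut at about 30% in these data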;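 note: inhibitors block probe labeling of enzyme so polarization drops; 0% = enzyme with DMSO and 100% = wells lacking PAFAH2 protein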
ASAP1 inh = inhibitors of human ASAP1 ArfGAP activity, primary screen, biochemical, fluorescence polarization. Arf-GAP with SH3 domain, ANK repeat and PH domain-containing protein 1 (Homo sapiens), …. ASAP1-stimulated ARF1 GTP hydrolysis, GDP FP detection. inhibition, % at 16.5 µM. 0.19% of 360,000 active; in the data active = inhibition above about 25%;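 note: 0% = vehicle with enzyme and substrate and 100% = no enzyme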
pPAFAH FP inh = pPAFAH enzyme inhibitors, primary screen, biochemical, fluorescence polarization, human; recombinant pPAFAH, FP-rhodamine probe fluorescence polarization; 1.5% of 330,000 active; Platelet-activating factor acetylhydrolase (Homo sapiens), Q13093; inhibition, % at 3.39 µM;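 active = inhibition above the mean inhibition across the screen plus 3 SD, cut at about 25% in these data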;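 note: inhibitors block binding of the rhodamine activity-based probe so polarization drops; 0% = enzyme with DMSO and 100% = wells lacking pPAFAH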
PAFAH1B2 FP inh = PAFAH1B2 enzyme inhibitors, primary screen, biochemical, fluorescence polarization, human. Platelet-activating factor acetylhydrolase IB subunit alpha2 (Homo sapiens), P68402. recombinant PAFAH1B2, FP-rhodamine activity probe. inhibition, % at 3.39 µM. 1.2% of 340,000 active. AID 492953, 2010;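 active = inhibition above the mean of all tested compounds plus 3 SD, cut at about 24% in these data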;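 note: 0% = enzyme with DMSO and 100% = wells lacking PAFAH1B2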
Target sequence (P68402 whole entry, looked up): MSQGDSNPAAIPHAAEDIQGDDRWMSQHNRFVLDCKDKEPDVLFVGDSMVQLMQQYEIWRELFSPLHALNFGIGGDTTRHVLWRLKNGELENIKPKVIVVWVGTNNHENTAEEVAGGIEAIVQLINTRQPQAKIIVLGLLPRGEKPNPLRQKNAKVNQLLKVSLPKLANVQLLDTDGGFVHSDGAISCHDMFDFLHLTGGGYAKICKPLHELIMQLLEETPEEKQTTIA
ARFGAP1 inhibitor = inhibitors of rat ARFGAP1 GAP activity, primary screen, biochemical, fluorescence polarization, GDP tracer | inhibition, % at 16.5 µM | AID 651572, 2012 | Arfgap1-stimulated ARF1 GTP hydrolysis, GDP FP detection | ADP-ribosylation factor GTPase-activating protein 1 (Rattus norvegicus), Q62848 | 0.26% of 360,000 active;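 active = inhibition above a per-plate limit, mean inhibition of low control wells plus 3 SD, cut at about 25% in these data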;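 note: 0% = DMSO wells with enzyme and 100% = wells lacking Arfgap1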
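system = rat Arfgap1 catalytic domain, aa 1-136 | technique = FP, GDP Alexa 633 tracer displaced from anti-GDP antibody, 620/688 nm | compound = one concentration, 16.5 µM, DMSO 1.26% | medium = HEPES-based buffer, pH 7.5 | timing = compound-enzyme preincubation 20 min, reaction 120 min, detection 60 min, 25 °C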
pPAFAH FP conf = pPAFAH (PLA2G7) enzyme inhibitors, confirmation, biochemical, fluorescence polarization, human | recombinant pPAFAH, FP-Rh probe fluorescence polarization | shares compounds with pPAFAH FP inh | 72% of 2,300 active | inhibition, % at 3.39 µM;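 active = mean inhibition of the triplicate above the hit cutoff set for the earlier primary screen, cut at about 25% in these data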;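 note: 0% = enzyme with DMSO and 100% = wells lacking pPAFAH enzyme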
Numbers without * were called inactive; . = no result shown.

SMILES | PAFAH1B3 FP inh | PAFAH2 inh | ASAP1 inh | pPAFAH FP inh | PAFAH1B2 FP inh | ARFGAP1 inhibitor | pPAFAH FP conf
S=c1[nH]nc(-c2cc3c(s2)-c2ccccc2CC3)o1 | 6.5 | 21.3 | -5.5 | 38.4* | 6.5 | -4.6 | 61.7*
CC(OC(=O)c1ccccc1Nc1ccc(SC(F)F)cc1)C(N)=O (stereo not drawn) | 4.3 | -2.5 | -7.6 | 35.3* | 3.7 | 11.6 | 23.5
O=C1NC(=O)C2C3C=CC(C12)C1C(=O)NC(=O)C31 (stereo not drawn) | . | . | -1.2 | . | . | 0.8 | .
O=C(O)CC1S/C(=N/N=C/c2ccc(-c3ccc(Cl)c([N+](=O)[O-])c3)o2)NC1=O (stereo not drawn) | 0.1 | 6.9 | -0.7 | 35.8* | -1.6 | 4.9 | 5.9
Cc1cc(C(=O)CSc2nc(N)cc(=O)[nH]2)c(C)n1-c1ccc(OC(F)F)cc1 | -0.6 | -0.5 | 0.9 | 59.6* | -0.2 | -4.4 | 70.6*
COc1cc(C(=O)N2CCN(c3cccc(C(F)(F)F)c3)CC2)ccc1OCC(=O)N1CCOCC1 | 2.2 | -3.1 | -8.1 | . | 0.5 | -10.7 | .
Cc1ccc(CNC(=O)/C=C/c2ccc(S(=O)(=O)NCc3ccco3)cc2)cc1 | 4.0 | -3.1 | 0.8 | 5.3 | 11.8 | -3.6 | .
CN(CC(=O)Nc1ccc(Cl)cc1)C(=O)c1ccc(-n2cncn2)c([N+](=O)[O-])c1 | -6.6 | 2.7 | 2.3 | 71.2* | 4.1 | 0.2 | 0.1
O=C1NC[C@@H](CCCCN2CCN(CCC3CCCCC3)C(=O)C2=O)N(CCC2CCCCC2)C1=O | . | . | 1.4 | . | . | -0.3 | .
C[C@H]1CN([C@@H](C)CO)C(=O)CCCn2nncc2CO[C@@H]1CN(C)S(=O)(=O)c1ccc(-c2ccccc2)cc1 | . | . | -2.2 | . | . | -0.7 | .
CCCCNC(=O)c1sc(=S)n2c1[nH]c(=O)c1ccccc12 | 30.9* | 38.0* | 6.1 | 34.9* | 26.1* | -2.2 | 63.1*
Cc1cc(C)cc(C(=O)NCC(=O)OCc2c(C)noc2C)c1 | 1.4 | 6.0 | -6.5 | 37.0* | 7.3 | -0.5 | 4.7
O=C(O)C1Nc2c(O)cc(Cl)c([N+](=O)[O-])c2C2C=CCC12 (stereo not drawn) | 63.3* | 76.5* | 21.7 | 90.0* | 50.8* | -4.2 | 38.6*
CCc1ccc([C@@H]2C[C@H]3[C@@H](CN2S(=O)(=O)c2ccc(C)cc2)C(=O)C[C@@H](c2cccc(Cl)c2)N3S(=O)(=O)c2ccc(C)cc2)cc1 | . | . | 8.6 | . | . | 3.9 | .
CSc1cccc(NC(=O)OC2CCCCCCCCCCC2)c1 | -3.2 | -11.1 | 2.1 | -0.2 | 1.1 | -0.2 | .
CCOC(=O)/C(C#N)=C/Nc1ccccc1NS(=O)(=O)c1cccc(C(C)=O)c1 | 5.4 | 0.9 | 3.0 | 35.4* | -1.6 | -5.2 | 8.9
O=C1NN(c2ccccc2)C(=O)/C1=C/c1ccc(Sc2cccc3ccccc23)o1 | 8.9 | 20.6 | -8.6 | 43.2* | 7.1 | 7.8 | 36.1*
O=C1NC(Cc2ccccc2)c2nc3cc(Cl)ccc3c(=O)n2-c2ccccc21 (stereo not drawn) | . | . | 8.9 | 4.2 | . | -1.3 | .
COc1ccc(-c2nnn(CC(=O)NCc3ccc4c(c3)OCO4)n2)cc1OC | 6.1 | -7.0 | 11.5 | -0.2 | -3.6 | 6.2 | .
COC(=O)c1ccc(C(c2c(C)[nH][nH]c2=O)c2c(C)[nH][nH]c2=O)cc1 | 3.2 | 5.1 | 3.0 | -2.4 | 1.3 | 1.7 | .
CC(C)(C)OC(=O)Nc1ccccc1-n1nnnc1C(C(=O)c1ccc(F)cc1)N1CCN(c2ccccn2)CC1 (stereo not drawn) | . | . | -6.0 | . | . | 1.7 | .
CC(=O)c1c(OC(=O)c2ccccc2)c2ccccc2n1C | 5.3 | -4.3 | 3.8 | 81.5* | -6.1 | 0.9 | 9.1
COc1ccccc1C(=O)NCC(=O)OCC(=O)Nc1ccc2[nH]c(=O)[nH]c2c1 | 3.3 | -5.3 | 0.3 | 39.4* | 2.7 | 3.5 | 0.9
O=C(COC(=O)c1ccc(S(=O)(=O)N2CCCC2)cc1)Nc1ccccc1 | 2.7 | 3.5 | -3.6 | 4.7 | 1.4 | 12.4 | .
